Data as given in paper PMC2775513 (Neuroscience, 2009).

How the values were obtained:
[1] = tested on: cultured rat hypothalamic neurons; experiment: Cytosolic Ca2+ measurement; type: cell-based; conditions: for neurons responding with fast calcium transient followed by oscillations / mean amplitude of the first spike, fast calcium transient followed by oscillations: INSL7 n=8/158, C-INSL7 n=11/276
In short: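 Hypothalamic neurons from 1–3-day-old rats were papain-dissociated and cultured 5 days in Neurobasal-A/10% FCS with 1 μM cytosine arabinoside, then serum-free for 12 hr. Cells were loaded with 5 μM fura-2 AM (45 min, room temperature, dark), de-esterified 45 min, then superfused with HBSS at 1 ml/min. Peptide was applied at 10–1000 nM. 340/380 ratio (emission 510 nm, 0.3 Hz) was converted to [Ca2+]i.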

[2] = tested on: cultured rat hypothalamic neurons; experiment: Cytosolic Ca2+ measurement; type: cell-based; conditions: for mean amplitude of the first spike of [Ca2+]i oscillations, Ca2+-free / rapid and transitory increase in [Ca2+]i (single spike, no plateau), Ca2+-free: Ca2+-free HBSS with 2.5 mM EGTA; for mean amplitude of the first spike of [Ca2+]i oscillations, Ca2+-free: INSL7 n=5/76, C-INSL7 n=7; for rapid and transitory increase in [Ca2+]i (single spike, no plateau), Ca2+-free: INSL7 n=11/76, C-INSL7 n=15
In short: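 Cultured neonatal rat hypothalamic neurons (5 days, serum withdrawn 12 hr before) were loaded with 5 μM fura-2 AM for 45 min at room temperature and de-esterified 45 min. They were superfused with Ca2+-free HBSS containing 2.5 mM EGTA, and 100 nM peptide was applied. [Ca2+]i was derived from the 340/380 excitation ratio (emission 510 nm, 0.3 Hz). Responding cells were counted against cells tested.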

[3] = tested on: cultured rat hypothalamic neurons; experiment: Membrane potential, optical imaging using DiSBAC4; type: cell-based; conditions: 100 nM, DiSBAC4(3); for mean amplitude of membrane depolarization / mean amplitude of membrane hyperpolarization: resting potential −53 ± 2.1 mV; for mean amplitude of membrane depolarization: C-INSL7 n=7/153, INSL7 n=4; for mean amplitude of membrane hyperpolarization: C-INSL7 n=15/153, INSL7 n=6
In short: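 Cultured neonatal rat hypothalamic neurons were loaded 30 min with DiSBAC4(3) in HBSS and superfused with 100 nM peptide. Fluorescence (excitation 480, emission 540 nm) was recorded at 10 points/min, background-subtracted. Calibration used 1 μM gramicidin in Na+-free solution with 17, 25 or 80 mM K+ (potentials by Nernst equation): a 1.092 fluorescence change equals 1 mV.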

[4] = tested on: [125I]C-INSL7 binding sites, rat brain membranes; experiment: [125I]C-INSL7 binding to rat brain membranes; conditions: for inhibition of [125I]C-INSL7 binding: 1 to 1000 nM unlabeled peptide, ~0.3 nM [125I]C-INSL7, three independent experiments
[5] = tested on: C-INSL7 antiserum (rabbit polyclonal); experiment: Pre-absorption of C-INSL7 antiserum, immunohistochemistry of rat pons sections; conditions: 1 μg/ml overnight
[6] = tested on: C-INSL7 antiserum (rabbit polyclonal); conditions: ELISA; ref Phoenix Pharmaceuticals, Inc.; cited from earlier work
GPCR135 [7] = conditions: cells over-expressing GPCR135; ref Liu et al., 2003 a, b; cited from earlier work
GPCR145 = conditions: cells over-expressing GPCR145 (so in the source); ref Liu et al., 2003 a, b; cited from earlier work
GPCR135 [8] = conditions: printed GPR135; ref Liu et al., 2003a, b; cited from earlier work
GPCR142 = conditions: printed GPR142; ref Liu et al., 2003a, b; cited from earlier work
GPCR135 (Homo sapiens) = GPCR135 (Homo sapiens) (UniProt Q9NSD7); experiment: radioligand binding; conditions: cited from earlier work
GPCR142 (Homo sapiens) = GPCR142 (Homo sapiens) (UniProt Q8TDU9); experiment: radioligand binding; conditions: cited from earlier work
Chain of UniProt Q8TDU9 (Q8TDU9 whole entry): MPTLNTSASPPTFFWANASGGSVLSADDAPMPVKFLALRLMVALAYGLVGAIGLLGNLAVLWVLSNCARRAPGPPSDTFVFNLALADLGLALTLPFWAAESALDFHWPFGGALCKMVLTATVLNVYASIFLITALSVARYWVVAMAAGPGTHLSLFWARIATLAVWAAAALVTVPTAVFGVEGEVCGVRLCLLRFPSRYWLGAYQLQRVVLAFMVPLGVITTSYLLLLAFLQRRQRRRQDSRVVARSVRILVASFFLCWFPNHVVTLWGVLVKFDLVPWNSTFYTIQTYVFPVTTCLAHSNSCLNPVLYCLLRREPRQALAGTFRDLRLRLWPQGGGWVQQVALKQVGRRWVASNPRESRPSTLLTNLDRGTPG

Chain of relaxin 3 (Q8WXF3 119-142): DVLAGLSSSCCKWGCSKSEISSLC
Chain of UniProt Q9NSD7 (Q9NSD7 whole entry): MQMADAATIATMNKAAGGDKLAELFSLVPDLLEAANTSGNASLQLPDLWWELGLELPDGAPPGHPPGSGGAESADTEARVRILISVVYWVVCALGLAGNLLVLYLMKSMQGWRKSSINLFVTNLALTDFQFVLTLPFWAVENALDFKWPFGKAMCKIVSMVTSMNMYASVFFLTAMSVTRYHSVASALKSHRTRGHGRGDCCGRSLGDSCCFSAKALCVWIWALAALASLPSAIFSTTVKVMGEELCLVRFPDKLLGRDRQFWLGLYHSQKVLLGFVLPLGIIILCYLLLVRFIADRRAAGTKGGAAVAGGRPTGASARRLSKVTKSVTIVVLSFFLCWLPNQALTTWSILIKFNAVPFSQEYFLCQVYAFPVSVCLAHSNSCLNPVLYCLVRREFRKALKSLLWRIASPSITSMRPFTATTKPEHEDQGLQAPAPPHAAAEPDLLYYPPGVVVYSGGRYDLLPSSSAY

For “C-peptide of human preproinsulin-like peptide 7 [C-INSL7]”, the “amplitude of the first spike of [Ca2+]i oscillations” value ([1]; 10 nM, HBSS, fura-2, n = 6) was 137 ± 2.6 nM, the “stable (sustained) [Ca2+]i elevation” value ([1]; 10 nM, HBSS, fura-2, n = 6) was 118 ± 2.4 nM and the “neurons responding with fast and sustained increase in [Ca2+]i” value ([1]; 100 nM, HBSS, 36 of 276) was 13%. For the same substance, the “neurons responding with fast calcium transient followed by oscillations” value ([1]; 100 nM, HBSS) was 4%, the “mean amplitude of the first spike, fast calcium transient followed by oscillations” value ([1]; 100 nM, HBSS, fura-2) was 763 ± 4.2 nM and the “mean amplitude of fast and sustained increase in [Ca2+]i” value ([1]; 100 nM, HBSS, fura-2, n=36/276) was 405 ± 3.1 nM. For the same substance, the “amplitude of the first spike of [Ca2+]i oscillations” value ([1]; 1,000 nM, HBSS, fura-2, n = 7) was 1051 ± 9.8 nM, the “mean amplitude of fast and sustained increase in [Ca2+]i” value ([1]; 1,000 nM, HBSS, fura-2, n = 8) was 731 ± 4.7 nM and the “concentration dependence of calcium oscillations” value ([1]; 10, 100 and 1000 nM, HBSS) was “also in a concentration-dependent manner”. For the same substance, the “concentration dependence of fast and sustained increase in [Ca2+]i” value ([1]; 10, 100 and 1000 nM, HBSS) was “in a concentration-dependent manner”, the “Δ[Ca2+]i, fast and sustained rise, after ryanodine pretreatment” value ([1]; C-INSL7 100 nM, ryanodine 5 μM, 15 min pretreatment, n = 7) was 391 ± 3.6 nM and the “mean amplitude of the first spike of [Ca2+]i oscillations, Ca2+-free” value ([2]; 100 nM) was 497 ± 3.6 nM. The “rapid and transitory increase in [Ca2+]i (single spike, no plateau), Ca2+-free” value ([2]; 100 nM) was 231 ± 2.6 nM, the “cells responding with calcium oscillations, Ca2+-free” value ([2]; 100 nM, Ca2+-free saline, 7 cells) was 5% and the “cells responding with single Ca2+ spike, Ca2+-free” value ([2]; 100 nM, Ca2+-free saline, 15 cells) was 11%. The “fraction of neurons depolarized (n responding/tested)” value [3] was 7/153, the “fraction of neurons hyperpolarized (n responding/tested)” value [3] was 15/153 and the “mean amplitude of membrane depolarization” value [3] was 11 ± 1.6 mV. For the same substance, the “mean amplitude of membrane hyperpolarization” value [3] was 7 ± 1.3 mV, the “inhibition of [125I]C-INSL7 binding” value [4] was “in a dose-dependent manner” and the Bmax ([4]; homologous competition, ~0.3 nM [125I]C-INSL7, pH 7.4, room temperature, 1 hr, nonspecific: 1 μM C-INSL7, n=3) was 45.4 ± 20.5 fmol/mg protein. The Kd ([4]; homologous competition, ~0.3 nM [125I]C-INSL7, ~0.5 mg membranes, pH 7.4, room temperature, 1 hr, nonspecific: 1 μM C-INSL7, n=3) was 17.7 ± 8.2 nM, the “concentration of maximum inhibition of [125I]C-INSL7 binding” value ([4]; unlabeled peptide 1 to 1000 nM) was 500 nM and the “immunoreactivity after pre-absorption of C-INSL7 antiserum with peptide” value [5] was “immunoreactivity was not detected”. The “cross-reactivity with C-INSL7 antiserum” value [6] was 100%.
In the case of “Recombinant human relaxin 3: Recombinant human relaxin 3”, the GTPγS binding (GPCR135 [7]) is listed as “potently stimulated”, the cAMP formation (GPCR135 [7]) is listed as “inhibited” and the GTPγS binding (GPCR145) is listed as “potently stimulated”. For the same substance, the cAMP formation (GPCR145) was “inhibited”.
With “insulin-like peptide 7 [INSL7, reference compound]” the “neurons responding with fast calcium transient followed by oscillations” value ([1]; 100 nM, HBSS) was 5%, the “mean amplitude of the first spike, fast calcium transient followed by oscillations” value ([1]; 100 nM, HBSS, fura-2) was 1268 ± 39 nM and the “mean increase of [Ca2+]i, fast, transitory” value ([1]; 100 nM, HBSS, fura-2, n=27/158) was 817 ± 6.3 nM. The “neurons responding with fast, transitory increase of [Ca2+]i” value ([1]; 100 nM, HBSS, n=27/158) was 17%, the “mean amplitude of the first spike of [Ca2+]i oscillations, Ca2+-free” value ([2]; 100 nM) was 583 ± 7.4 nM and the “rapid and transitory increase in [Ca2+]i (single spike, no plateau), Ca2+-free” value ([2]; 100 nM) was 307 ± 4.2 nM. The “fraction of neurons with [Ca2+]i oscillations, Ca2+-free (n responding/tested)” value ([2]; 100 nM, Ca2+-free medium) was 5/76, the “effect of Ca2+-free solution on calcium spike” value ([2]; type 1 response, Ca2+-free vs normal solution) was “not significantly altered in a Ca^2+-free solution” and the “mean amplitude of membrane depolarization” value [3] was 9 ± 2.6 mV. For the same substance, the “mean amplitude of membrane hyperpolarization” value [3] was 5 ± 1.8 mV, the “inhibition of [125I]C-INSL7 binding” value [4] was “did not inhibit” and the binding affinity (GPCR135 [8]) was “high affinity”. The binding affinity (GPCR142) was “high affinity”.
In the case of relaxin 3 (from UniProt Q8WXF3), the Kd (GPCR135 (Homo sapiens)) is given as 0.31 nM and the Kd (GPCR142 (Homo sapiens)) is given as 1.9 nM.
In the case of ryanodine [reference compound], the “effect of ryanodine pretreatment on C-INSL7-induced [Ca2+]i oscillations” value ([1]; ryanodine 5 μM, 15 min, C-INSL7 100 nM) is reported as “abolishing the [Ca^2+]i oscillations”.
